# Test results published in publication PMC8358123 (International Journal for Parasitology: Drugs and Drug …, 2021).
# Key:
# [1] = test system: T. b. rhodesiense (STIB-900 strain); assay: In vitro activity against T. b. rhodesiense; type: cell-based; details: Trypanosoma brucei, read-out: T. b. rhod. EC50
# Method in brief: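 STIB-900 parasites, axenic in HMI-9 with 10% FBS at 37 °C and 5% CO2, seeded at 4×10^3 parasites/well. Test compound was given as ten 4-fold dilutions (top 64 μM, <1% DMSO). Growth period […], then resazurin added and fluorescence measured after 24 h. IC50 from a sigmoid variable-slope fit versus untreated controls; mean ± SEM, 2–4 experiments. Suramin as reference.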
# [2] = test system: T. b. brucei (Squib 427 strain); assay: In vitro activity against T. b. brucei; type: cell-based; details: Trypanosoma brucei, read-out: T. b. bruc. EC50
# MRC-5SV2 cytotoxicity = type: cell-based, human; details: human, MRC-5SV2 cells, MRC-5 CC50, MRC-5SV2 cells, 3 days incubation
# Method in brief: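 MRC-5SV2 cells (3×10^4 cells/mL) in MEM with Earl's salts, L-glutamine, NaHCO3 and 5% inactivated FCS, at 37 °C and 5% CO2. Exposure to test compound (ten 4-fold dilutions, top 64 μM, <1% DMSO) lasted 3 days. Resazurin was then added for 4 h at 37 °C, with fluorescence read at ex 550/em 590 nm. CC50 from % reduction relative to untreated (100%) and medium-only (0%) controls.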
# [3] = test system: T. cruzi Tulahuen CL2 β-galactosidase strain; assay: In vitro activity against T. cruzi intracellular amastigotes in MRC-5SV2 cells; type: cell-based; details: Trypanosoma cruzi, MRC-5 SV2, 168 h, read-out: T. cruzi EC50
# Method in brief: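 Nifurtimox-sensitive Tulahuen CL2 β-galactosidase parasites infected MRC-5SV2 fibroblasts in MEM with 200 mM L-glutamine, 16.5 mM NaHCO3 and 5% inactivated FCS, at 37 °C and 5% CO2. Wells held 4×10^3 cells and 4×10^4 parasites. Test compound was given as ten 4-fold dilutions (top 64 μM, <1% DMSO) for 7 days. CPRG was then added for 4 h at 37 °C and absorbance read at 540 nm. IC50 from % reduction versus untreated-infected controls; mean ± SEM, 2–4 experiments. Benznidazole reference.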
# PMM cytotoxicity = type: cell-based, mouse; details: Swiss, mouse, PMM CC50, primary peritoneal mouse macrophages
smiles,measurement,setting,value
Cc1ncnc2c1c(F)cn2[C@@H]1O[C@H](CO)[C@@H](O)[C@H]1O [compound 6],EC50,[1],< 0.25 µM
same,EC50,[2],0.41 µM
same,CC50 at 3 days,MRC-5SV2 cytotoxicity,0.3 µM
same,EC50,[3],< 0.25 µM
same,CC50 at 5 days,PMM cytotoxicity,32 µM
Cc1ncnc2c1c(Br)cn2[C@@H]1O[C@H](CO)[C@@H](O)[C@H]1O [compound 8],EC50,[1],3.84 µM
same,EC50,[2],> 64 µM
same,CC50 at 3 days,MRC-5SV2 cytotoxicity,39.6 µM
same,EC50,[3],5.28 µM
same,CC50 at 5 days,PMM cytotoxicity,32 µM
Cc1cn([C@@H]2O[C@H](CO)[C@@H](O)[C@H]2O)c2ncnc(C)c12 [compound 9],EC50,[1],0.45 ± 0.08 µM
same,EC50,[2],0.82 ± 0.32 µM
same,CC50 at 3 days,MRC-5SV2 cytotoxicity,> 64 µM
same,EC50,[3],1.54 ± 0.52 µM
same,CC50 at 5 days,PMM cytotoxicity,> 64 µM
Cc1ncnc2c1c(SC(F)(F)F)cn2[C@@H]1O[C@H](CO)[C@@H](O)[C@H]1O [compound 11],EC50,[1],> 64 µM
same,EC50,[2],> 64 µM
same,EC50,[3],30.9 µM
same,CC50 at 5 days,PMM cytotoxicity,> 64 µM
C=Cc1cn([C@@H]2O[C@H](CO)[C@@H](O)[C@H]2O)c2ncnc(C)c12 [compound 12],EC50,[1],2.2 ± 0.11 µM
same,EC50,[2],2.73 ± 0.28 µM
same,CC50 at 3 days,MRC-5SV2 cytotoxicity,> 64 µM
same,EC50,[3],6.95 ± 1.29 µM
same,CC50 at 5 days,PMM cytotoxicity,> 64 µM
C=C(C)c1cn([C@@H]2O[C@H](CO)[C@@H](O)[C@H]2O)c2ncnc(C)c12 [compound 14],EC50,[1],< 0.25 µM
same,EC50,[2],0.5 µM
same,CC50 at 3 days,MRC-5SV2 cytotoxicity,1.49 µM
same,EC50,[3],5.04 µM
same,CC50 at 5 days,PMM cytotoxicity,> 64 µM
Cc1ncnc2c1c(C(C)C)cn2[C@@H]1O[C@H](CO)[C@@H](O)[C@H]1O [compound 15],EC50,[1],0.51 µM
same,EC50,[2],0.67 µM
same,CC50 at 3 days,MRC-5SV2 cytotoxicity,0.3 µM
same,EC50,[3],29.1 µM
same,CC50 at 5 days,PMM cytotoxicity,> 64 µM
Cc1ncnc2c1c(C1=CCCC1)cn2[C@@H]1O[C@H](CO)[C@@H](O)[C@H]1O [compound 16],EC50,[1],> 64 µM
same,EC50,[2],> 64 µM
same,CC50 at 3 days,MRC-5SV2 cytotoxicity,> 64 µM
same,EC50,[3],> 64 µM
same,CC50 at 5 days,PMM cytotoxicity,> 64 µM
Cc1ncnc2c1c(C1CCCC1)cn2[C@@H]1O[C@H](CO)[C@@H](O)[C@H]1O [compound 17],EC50,[1],53.6 µM
same,EC50,[2],> 64 µM
same,CC50 at 3 days,MRC-5SV2 cytotoxicity,> 64 µM
same,EC50,[3],48.9 µM
same,CC50 at 5 days,PMM cytotoxicity,> 64 µM
Cc1ncnc2c1c(C1=CCCCC1)cn2[C@@H]1O[C@H](CO)[C@@H](O)[C@H]1O [compound 18],EC50,[1],> 64 µM
same,EC50,[2],> 64 µM
same,CC50 at 3 days,MRC-5SV2 cytotoxicity,> 64 µM
same,EC50,[3],> 64 µM
same,CC50 at 5 days,PMM cytotoxicity,> 64 µM
Cc1ncnc2c1c(C1CCCCC1)cn2[C@@H]1O[C@H](CO)[C@@H](O)[C@H]1O [compound 19],EC50,[1],> 64 µM
same,EC50,[2],> 64 µM
same,CC50 at 3 days,MRC-5SV2 cytotoxicity,> 64 µM
same,EC50,[3],> 64 µM
same,CC50 at 5 days,PMM cytotoxicity,> 64 µM
Cc1ncnc2c1c(C1=CCOCC1)cn2[C@@H]1O[C@H](CO)[C@@H](O)[C@H]1O [compound 20],EC50,[1],9.75 ± 0.02 µM
same,EC50,[2],12.3 ± 2.45 µM
same,CC50 at 3 days,MRC-5SV2 cytotoxicity,> 64 µM
same,EC50,[3],2.87 ± 0.28 µM
same,CC50 at 5 days,PMM cytotoxicity,> 64 µM
Cc1ncnc2c1c(C1CCOCC1)cn2[C@@H]1O[C@H](CO)[C@@H](O)[C@H]1O [compound 21],EC50,[1],12 ± 1.75 µM
same,EC50,[2],15.1 ± 1.02 µM
same,CC50 at 3 days,MRC-5SV2 cytotoxicity,> 64 µM
same,EC50,[3],3.98 ± 0.94 µM
same,CC50 at 5 days,PMM cytotoxicity,> 64 µM
Cc1ncnc2c1c(-c1ccccc1)cn2[C@@H]1O[C@H](CO)[C@@H](O)[C@H]1O [compound 24],EC50,[1],> 64 µM
same,EC50,[2],> 64 µM
same,CC50 at 3 days,MRC-5SV2 cytotoxicity,> 64 µM
same,EC50,[3],40.3 µM
same,CC50 at 5 days,PMM cytotoxicity,> 64 µM
CCCC#Cc1cn([C@@H]2O[C@H](CO)[C@@H](O)[C@H]2O)c2ncnc(C)c12 [compound 25],EC50,[1],0.37 ± 0.08 µM
same,EC50,[2],0.89 ± 0.21 µM
same,CC50 at 3 days,MRC-5SV2 cytotoxicity,> 64 µM
same,EC50,[3],20.4 ± 0.39 µM
same,CC50 at 5 days,PMM cytotoxicity,> 64 µM
CCCCCc1cn([C@@H]2O[C@H](CO)[C@@H](O)[C@H]2O)c2ncnc(C)c12 [compound 26],EC50,[1],> 64 µM
same,EC50,[2],> 64 µM
same,CC50 at 3 days,MRC-5SV2 cytotoxicity,> 64 µM
same,EC50,[3],> 64 µM
same,CC50 at 5 days,PMM cytotoxicity,> 64 µM
CCCCC#Cc1cn([C@@H]2O[C@H](CO)[C@@H](O)[C@H]2O)c2ncnc(C)c12 [compound 27],EC50,[1],1.19 µM
same,EC50,[2],0.52 µM
same,CC50 at 3 days,MRC-5SV2 cytotoxicity,7.58 µM
same,EC50,[3],2.08 µM
same,CC50 at 5 days,PMM cytotoxicity,8 µM
CCCCCCc1cn([C@@H]2O[C@H](CO)[C@@H](O)[C@H]2O)c2ncnc(C)c12 [compound 28],EC50,[1],> 64 µM
same,EC50,[2],> 64 µM
same,CC50 at 3 days,MRC-5SV2 cytotoxicity,> 64 µM
same,EC50,[3],42.1 µM
same,CC50 at 5 days,PMM cytotoxicity,> 64 µM
CC(C)=Cc1cn([C@@H]2O[C@H](CO)[C@@H](O)[C@H]2O)c2ncnc(C)c12 [compound 29],EC50,[1],> 64 µM
same,EC50,[2],> 64 µM
same,CC50 at 3 days,MRC-5SV2 cytotoxicity,> 64 µM
same,EC50,[3],> 64 µM
same,CC50 at 5 days,PMM cytotoxicity,> 64 µM
Cc1ncnc2c1c(CC(C)C)cn2[C@@H]1O[C@H](CO)[C@@H](O)[C@H]1O [compound 30],EC50,[1],> 64 µM
same,EC50,[2],> 64 µM
same,CC50 at 3 days,MRC-5SV2 cytotoxicity,> 64 µM
same,EC50,[3],> 64 µM
same,CC50 at 5 days,PMM cytotoxicity,> 64 µM
Cc1ncnc2c1c(C#CC(C)C)cn2[C@@H]1O[C@H](CO)[C@@H](O)[C@H]1O [compound 31],EC50,[1],16 µM
same,EC50,[2],23.5 µM
same,CC50 at 3 days,MRC-5SV2 cytotoxicity,> 64 µM
same,EC50,[3],> 64 µM
same,CC50 at 5 days,PMM cytotoxicity,> 64 µM
Cc1ncnc2c1c(CCC(C)C)cn2[C@@H]1O[C@H](CO)[C@@H](O)[C@H]1O [compound 32],EC50,[1],4 µM
same,EC50,[2],> 64 µM
same,CC50 at 3 days,MRC-5SV2 cytotoxicity,> 64 µM
same,EC50,[3],> 64 µM
same,CC50 at 5 days,PMM cytotoxicity,> 64 µM
Cc1ncnc2c1c(C#CC1CC1)cn2[C@@H]1O[C@H](CO)[C@@H](O)[C@H]1O [compound 33],EC50,[1],0.34 ± 0.11 µM
same,EC50,[2],1.36 ± 0.41 µM
same,CC50 at 3 days,MRC-5SV2 cytotoxicity,27.5 ± 19 µM
same,EC50,[3],4.59 ± 0.89 µM
same,CC50 at 5 days,PMM cytotoxicity,> 64 µM
Cc1ncnc2c1c(CCC1CC1)cn2[C@@H]1O[C@H](CO)[C@@H](O)[C@H]1O [compound 34],EC50,[1],> 64 µM
same,EC50,[2],> 64 µM
same,CC50 at 3 days,MRC-5SV2 cytotoxicity,> 64 µM
same,EC50,[3],> 64 µM
same,CC50 at 5 days,PMM cytotoxicity,> 64 µM
Cc1ncnc2c1c(/C=C/c1ccccc1)cn2[C@@H]1O[C@H](CO)[C@@H](O)[C@H]1O [compound 35],EC50,[1],4.54 ± 0.93 µM
same,EC50,[2],6.19 ± 0.57 µM
same,CC50 at 3 days,MRC-5SV2 cytotoxicity,26.6 ± 1.42 µM
same,EC50,[3],1.94 ± 0.09 µM
same,CC50 at 5 days,PMM cytotoxicity,32 µM
Cc1ncnc2c1c(CCc1ccccc1)cn2[C@@H]1O[C@H](CO)[C@@H](O)[C@H]1O [compound 36],EC50,[1],38.7 µM
same,EC50,[2],> 64 µM
same,CC50 at 3 days,MRC-5SV2 cytotoxicity,> 64 µM
same,EC50,[3],40.3 µM
same,CC50 at 5 days,PMM cytotoxicity,> 64 µM
CCc1cn([C@@H]2O[C@H](CO)[C@@H](O)[C@H]2O)c2ncnc(CC)c12 [compound 37],EC50,[1],2.02 µM
same,EC50,[2],2.03 µM
same,CC50 at 3 days,MRC-5SV2 cytotoxicity,20.2 µM
same,EC50,[3],> 64 µM
same,CC50 at 5 days,PMM cytotoxicity,> 64 µM
CCc1cn([C@@H]2O[C@H](CO)[C@@H](O)[C@H]2O)c2ncncc12 [compound 38],EC50,[1],1.73 µM
same,EC50,[2],1.54 µM
same,CC50 at 3 days,MRC-5SV2 cytotoxicity,> 64 µM
same,EC50,[3],5.38 µM
same,CC50 at 5 days,PMM cytotoxicity,> 64 µM
CCc1cn([C@@H]2O[C@H](CO)[C@@H](O)[C@H]2O)c2nc[nH]c(=O)c12 [compound 40],EC50,[1],40.3 µM
same,EC50,[2],48.5 µM
same,CC50 at 3 days,MRC-5SV2 cytotoxicity,> 64 µM
same,EC50,[3],> 64 µM
same,CC50 at 5 days,PMM cytotoxicity,> 64 µM
